pEC50, pIC50, pKi: −log10 of the molar value. Calls of active or inactive are those of the source. The rule behind the calls is not given here.
Key:
Prostacyclin receptor = Prostacyclin receptor (Homo sapiens, UniProt P43119); assay: Displacement of [3H]-Iloprost from human IP receptor assessed as inhibition constant incubated for 2 hrs by TopCount NXT counter based analysis
In short: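 Radioligand displacement with [3H]iloprost (20 µL of a 100 nM stock), using HEK membranes expressing human IP (10 µg per well). Buffer was 10 mM HEPES, 10 mM MgCl2, 1 mM EDTA, pH 7.4, with top concentration 10 µM. Nonspecific binding was defined with 10 µM carbacyclin. Incubated 2 h at room temperature with shaking, then filtered on GF/B, washed cold and counted by scintillation. FP, TP and LTB4 assays were run externally.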

Rattus norvegicus [1] = assay: Effect on butaprost-induced cutaneous blood flow in Sprague-Dawley rat assessed as reduction in mean cutaneous blood flow peak response at 10 mg/kg, po measured upto 95 mins; type: functional; set-up: scale not given: the % may be the effect or the level left; conditions: 1.583 h
In short: (§1)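 Sprague Dawley rats (442–515 g) dosed orally with compound or vehicle (0.5% methylcellulose/0.1% Tween 80, 1 mL/kg). About 1 h 25 min later rats were placed under isoflurane and the abdomen shaved. Baseline laser Doppler scans were taken every 5 min for 35 min. Then 10 µL s.c. PGE2 (3 µg/mL) or butaprost (30 µg/mL) was injected, and scanning continued 60 min. Responses were vehicle-subtracted and normalized to the final three baselines. Peak and AUC0–60 were calculated.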

[2] = Free plasma concentration in Sprague-Dawley rat at 1 to 10 mg/kg, po measured after 1.5 hrs; type: ADME, organism-based; conditions: in vivo, dose 1-10 mg/kg
Mus musculus = species on record: Mus musculus; assay: Induction of relaxation in PGE2-induced carbachol pre-contracted C57BL/6 mouse trachea at 1 to 3 nM incubated for 30 mins; conditions: dose 1-3 nM
[3] = target: Prostaglandin E2 receptor EP4 subtype (Homo sapiens, UniProt P35408); assay: Agonist activity at human EP4 receptor expressed in CHO cells incubated for 30 mins; type: functional, cell-based
Sequence of Prostaglandin E2 receptor EP4 subtype (P35408 whole entry, the tested form may be a part): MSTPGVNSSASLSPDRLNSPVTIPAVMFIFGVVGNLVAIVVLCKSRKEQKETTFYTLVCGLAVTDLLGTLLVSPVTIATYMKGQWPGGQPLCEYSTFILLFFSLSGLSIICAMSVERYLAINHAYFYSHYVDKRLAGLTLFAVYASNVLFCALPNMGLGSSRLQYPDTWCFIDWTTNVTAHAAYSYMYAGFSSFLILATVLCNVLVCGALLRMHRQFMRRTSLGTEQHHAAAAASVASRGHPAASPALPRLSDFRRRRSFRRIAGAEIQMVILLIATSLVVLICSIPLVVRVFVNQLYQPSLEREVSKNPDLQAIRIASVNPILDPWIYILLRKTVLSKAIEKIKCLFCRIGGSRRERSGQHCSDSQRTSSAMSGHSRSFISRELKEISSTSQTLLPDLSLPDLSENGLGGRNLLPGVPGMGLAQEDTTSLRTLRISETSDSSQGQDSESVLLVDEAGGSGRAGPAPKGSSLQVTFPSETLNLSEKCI
In short: (§2)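 Reporter CHO cells (CRE β-lactamase host) stably expressing the human receptor, suspended in DMEM at 1 × 10^6 cells/mL. Compound in PBS/DMSO/pluronic buffer, preincubated with cells for 30 min at 37°C. In antagonist mode, agonist was then added for 90 min at 37°C; agonist mode used buffer instead. Cells were lysed by freezing, and cAMP was read by DiscoveRx enzyme-fragment luminescence after 4–20 h. Four-parameter logistic fit.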

[4] = target: T1, Prostaglandin E2 receptor EP3 subtype (Homo sapiens, UniProt P43115); assay: Antagonist activity at human EP3 receptor expressed in CHO cells assessed as increase in cAMP level incubated for 30 mins followed by agonist addition measured after 90 mins; type: functional, cell-based
T1 sequence (P43115 whole entry): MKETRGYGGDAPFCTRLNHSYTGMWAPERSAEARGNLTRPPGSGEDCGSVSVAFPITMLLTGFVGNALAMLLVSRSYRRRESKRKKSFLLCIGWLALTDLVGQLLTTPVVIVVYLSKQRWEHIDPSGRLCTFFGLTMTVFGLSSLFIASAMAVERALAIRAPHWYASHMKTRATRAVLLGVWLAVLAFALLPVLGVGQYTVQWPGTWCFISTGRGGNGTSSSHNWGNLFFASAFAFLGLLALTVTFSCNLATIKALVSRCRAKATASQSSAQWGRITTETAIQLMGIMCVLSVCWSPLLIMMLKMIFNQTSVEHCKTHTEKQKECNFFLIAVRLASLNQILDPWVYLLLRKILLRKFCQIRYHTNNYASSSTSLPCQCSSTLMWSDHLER

[5] = Free plasma concentration in Sprague-Dawley rat at 1 to 10 mg/kg, po measured after 3 hrs; type: ADME, organism-based; conditions: in vivo, dose 1-10 mg/kg
[6] = target: Prostaglandin F2-alpha receptor (Homo sapiens, UniProt P43088); assay: Displacement of [3H]-Iloprost from human FP receptor assessed as inhibition constant incubated for 2 hrs by TopCount NXT counter based analysis
Sequence of Prostaglandin F2-alpha receptor (P43088 whole entry): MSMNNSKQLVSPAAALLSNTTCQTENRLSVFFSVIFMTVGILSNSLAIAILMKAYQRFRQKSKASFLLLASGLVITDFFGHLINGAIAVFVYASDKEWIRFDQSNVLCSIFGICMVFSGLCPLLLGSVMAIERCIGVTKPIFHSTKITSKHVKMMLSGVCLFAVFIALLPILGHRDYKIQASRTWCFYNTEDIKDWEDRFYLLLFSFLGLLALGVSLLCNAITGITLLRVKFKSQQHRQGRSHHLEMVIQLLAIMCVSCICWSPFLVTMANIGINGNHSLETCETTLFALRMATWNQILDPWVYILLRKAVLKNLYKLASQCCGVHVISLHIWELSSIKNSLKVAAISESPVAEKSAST

[7] = Inhibition of EFS-induced contraction of human myometrium assessed as butaprost IC50 at 10 nM incubated for 60 mins (reference value: 27.8 nM); type: functional, tissue-based
In short: (§3)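 Human myometrial strips (donors aged 24–76) in a 15 mL Krebs bath at 37°C, under EFS at 15 V, 1.5 ms pulses, 10 s every 100 s, at a submaximal 15 Hz. Antagonist (10 or 100 nM) or vehicle was equilibrated for 60 min. Cumulative butaprost (0.1 nM–10 µM) or PGE2 (0.1 nM–3 µM) was given for at least five EFS responses per concentration. pKB was calculated from same-donor concentration ratios.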

[8] = target: T2, Prostaglandin D2 receptor 2 (Homo sapiens, UniProt Q9Y5Y4); assay: Antagonist activity at human CRTH2 receptor incubated for 30 mins followed by agonist addition measured after 90 mins; type: functional
T2 sequence (Q9Y5Y4 whole entry): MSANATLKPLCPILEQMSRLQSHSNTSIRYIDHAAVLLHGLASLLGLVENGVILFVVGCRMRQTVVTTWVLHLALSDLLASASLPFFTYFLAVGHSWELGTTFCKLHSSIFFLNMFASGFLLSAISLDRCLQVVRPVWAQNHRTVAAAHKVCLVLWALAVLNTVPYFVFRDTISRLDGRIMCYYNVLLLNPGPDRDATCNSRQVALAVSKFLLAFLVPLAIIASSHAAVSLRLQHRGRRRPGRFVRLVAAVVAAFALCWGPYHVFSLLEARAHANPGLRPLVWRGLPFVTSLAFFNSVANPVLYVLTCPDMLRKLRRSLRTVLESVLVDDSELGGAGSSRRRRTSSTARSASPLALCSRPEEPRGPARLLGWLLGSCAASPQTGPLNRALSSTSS
In short: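 CHO reporter cells expressing human CRTH2, run in the DiscoveRx cAMP format. Compound preincubated with cells for 30 min at 37°C, then cells were stimulated with 8 µM forskolin plus agonist for 90 min at 37°C. Cells were lysed at −80°C and cAMP was read by luminescence. IC50 from an unconstrained four-parameter logistic fit.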

[9] = Oral bioavailability in Sprague-Dawley rat at 1 mg/kg; type: ADME, organism-based; conditions: in vivo
Thromboxane A2 receptor = target: T3, Thromboxane A2 receptor (Homo sapiens, UniProt P21731); assay: Displacement of [3H]-Iloprost from human TP receptor assessed as inhibition constant incubated for 2 hrs by TopCount NXT counter based analysis
T3 sequence (P21731 whole entry): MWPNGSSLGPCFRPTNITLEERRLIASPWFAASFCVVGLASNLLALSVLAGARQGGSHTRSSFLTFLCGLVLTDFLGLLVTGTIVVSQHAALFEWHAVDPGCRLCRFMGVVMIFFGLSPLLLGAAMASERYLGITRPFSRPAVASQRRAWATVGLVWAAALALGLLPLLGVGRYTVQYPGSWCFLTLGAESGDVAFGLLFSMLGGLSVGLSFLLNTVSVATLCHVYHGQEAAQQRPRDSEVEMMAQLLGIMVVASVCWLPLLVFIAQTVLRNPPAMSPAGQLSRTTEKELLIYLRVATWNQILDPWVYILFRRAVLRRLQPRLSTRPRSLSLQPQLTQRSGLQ

[10] = Induction of relaxation in PGE2-induced carbachol pre-contracted C57BL/6 mouse trachea incubated for 30 mins; type: functional, tissue-based
In short: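 Male C57BL/6 tracheal rings at 0.35 g tension in Krebs (95% O2/5% CO2, 37°C). Rings were precontracted with 10 µM carbachol before cumulative half-log PGE2 (0.1 nM–30 µM). Curves were repeated in the same ring after 30 min with 3 nM antagonist or DMSO, and 10 µM forskolin set maximal relaxation. pKB = log(CR−1) − log[B].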

[11] = target: Prostaglandin E2 receptor EP2 subtype (Mus musculus) (UniProt Q62053); assay: Binding affinity to mouse trachea EP2 receptor assessed as equilibrium binding constant incubated for 30 mins followed by agonist addition measured after 90 mins; type: tissue-based; conditions: filed as antagonist, time 120.0 min
Sequence of Prostaglandin E2 receptor EP2 subtype (Mus musculus) (Q62053 whole entry): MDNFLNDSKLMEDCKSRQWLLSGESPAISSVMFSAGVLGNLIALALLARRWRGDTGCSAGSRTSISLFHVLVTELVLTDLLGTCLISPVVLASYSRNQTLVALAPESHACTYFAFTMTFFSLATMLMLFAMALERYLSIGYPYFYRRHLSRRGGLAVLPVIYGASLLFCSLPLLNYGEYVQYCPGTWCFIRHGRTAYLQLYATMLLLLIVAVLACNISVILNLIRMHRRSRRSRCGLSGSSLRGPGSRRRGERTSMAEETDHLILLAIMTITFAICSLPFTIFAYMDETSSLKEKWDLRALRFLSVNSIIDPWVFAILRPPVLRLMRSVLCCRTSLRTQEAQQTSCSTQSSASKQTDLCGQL

[12] = Inhibition of EFS-induced contraction of human myometrium assessed as butaprost IC50 at 100 nM incubated for 60 mins (reference value: 27.8 nM); type: functional, tissue-based; in short: as §3
[13] = Induction of relaxation in PGE2-induced carbachol pre-contracted C57BL/6 mouse trachea at 100 nM incubated for 30 mins relative to control (reference value: 11 +/- 3.2%); type: functional; set-up: scale not given: the % may be the effect or the level left; conditions: 0.5 h
[14] = Induction of relaxation in PGE2-induced carbachol pre-contracted C57BL/6 mouse trachea at 1 to 3 uM incubated for 30 mins relative to control (reference value: 11 +/- 3.2%); type: functional; set-up: scale not given: the % may be the effect or the level left; conditions: dose 1-3 µM, 0.5 h
[15] = Clearance in Sprague-Dawley rat at 1 mg/kg, po; type: ADME, organism-based; conditions: in vivo
[16] = Volume of distribution in Sprague-Dawley rat at 1 mg/kg, po; type: ADME, organism-based; conditions: in vivo
Canis lupus familiaris = species on record: Canis lupus familiaris; assay: Induction of relaxation in PGE2-induced carbachol pre-contracted rings of Beagle dog bronchioles at 3 to 100 nM incubated for 1 hr; type: functional, tissue-based; conditions: Bronchiole, dose 3-100 nM
In short: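 Beagle bronchiole rings held at 1 g tension in Krebs at 37°C (with propranolol and phentolamine), primed with 80 mM KCl. Rings were precontracted with 1 µM carbachol, then antagonist (3–100 nM) or vehicle was equilibrated for 1 h. Cumulative PGE2 relaxation curves followed, with final 10 µM nifedipine defining maximal relaxation. KB by the Lew and Angus method.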

Rattus norvegicus [17] = assay: Effect on butaprost induced cutaneous blood flow in po dosed Sprague-Dawley rat measured upto 95 mins; type: functional, organism-based; conditions: dose 1-10 mg/kg; in short: as §1
Rattus norvegicus [18] = assay: Effect on butaprost-induced cutaneous blood flow in Sprague-Dawley rat assessed as reduction in mean cutaneous blood flow peak response by measuring AUC(0 to 60 mins) at 10 mg/kg, po measured upto 95 mins; type: functional; set-up: scale not given: the % may be the effect or the level left; conditions: 1.583 h; in short: as §1
[19] = Terminal half life in Sprague-Dawley rat at 1 mg/kg, po; type: ADME, organism-based; conditions: in vivo, read-out: beta t1/2 (converted)
[20] = target: Prostaglandin E2 receptor EP2 subtype (Canis lupus familiaris) (UniProt Q9XT82); assay: Binding affinity to dog bronchiole EP2 receptor assessed as equilibrium binding constant incubated for 30 mins followed by agonist addition measured after 90 mins; type: tissue-based; conditions: filed as antagonist, time 120.0 min
Sequence of Prostaglandin E2 receptor EP2 subtype (Canis lupus familiaris) (Q9XT82 whole entry): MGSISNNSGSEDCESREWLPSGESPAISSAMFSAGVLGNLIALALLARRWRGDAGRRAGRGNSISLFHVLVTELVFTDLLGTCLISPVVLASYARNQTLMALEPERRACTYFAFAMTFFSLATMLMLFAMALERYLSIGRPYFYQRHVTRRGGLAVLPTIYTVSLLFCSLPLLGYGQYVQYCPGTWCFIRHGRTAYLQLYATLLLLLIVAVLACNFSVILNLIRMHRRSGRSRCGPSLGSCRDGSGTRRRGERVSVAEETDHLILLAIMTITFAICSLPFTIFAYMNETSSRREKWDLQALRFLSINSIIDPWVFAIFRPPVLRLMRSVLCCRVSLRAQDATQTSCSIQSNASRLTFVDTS

[21] = target: T1, Prostaglandin E2 receptor EP3 subtype; assay: Agonist activity at human EP3 receptor expressed in CHO cells incubated for 30 mins; type: functional, cell-based
[22] = Displacement of [3H]-Iloprost from human LTB4 receptor assessed as inhibition constant incubated for 2 hrs by TopCount NXT counter based analysis
[23] = target: T4, Prostaglandin E2 receptor EP1 subtype (Homo sapiens, UniProt P34995); assay: Antagonist activity at human EP1 receptor expressed in CHO cells assessed as increase in cAMP level incubated for 30 mins followed by agonist addition measured after 90 mins; type: functional, cell-based
T4 sequence (P34995 whole entry): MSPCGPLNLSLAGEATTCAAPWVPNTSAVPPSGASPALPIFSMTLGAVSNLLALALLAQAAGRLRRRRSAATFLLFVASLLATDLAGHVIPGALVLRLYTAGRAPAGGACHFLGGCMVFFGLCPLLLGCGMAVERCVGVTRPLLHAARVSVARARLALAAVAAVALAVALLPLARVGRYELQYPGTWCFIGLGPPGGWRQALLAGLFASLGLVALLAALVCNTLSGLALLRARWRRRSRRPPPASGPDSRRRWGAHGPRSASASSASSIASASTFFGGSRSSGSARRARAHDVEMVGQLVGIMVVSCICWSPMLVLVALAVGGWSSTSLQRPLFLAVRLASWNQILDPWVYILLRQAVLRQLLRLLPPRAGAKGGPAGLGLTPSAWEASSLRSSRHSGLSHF

[24] = target: T5, Prostaglandin D2 receptor (Homo sapiens, UniProt Q13258); assay: Antagonist activity at human DP1 receptor expressed in CHO cells incubated for 30 mins followed by agonist addition measured after 90 mins; type: functional, cell-based; in short: as §2
T5 sequence (Q13258 whole entry): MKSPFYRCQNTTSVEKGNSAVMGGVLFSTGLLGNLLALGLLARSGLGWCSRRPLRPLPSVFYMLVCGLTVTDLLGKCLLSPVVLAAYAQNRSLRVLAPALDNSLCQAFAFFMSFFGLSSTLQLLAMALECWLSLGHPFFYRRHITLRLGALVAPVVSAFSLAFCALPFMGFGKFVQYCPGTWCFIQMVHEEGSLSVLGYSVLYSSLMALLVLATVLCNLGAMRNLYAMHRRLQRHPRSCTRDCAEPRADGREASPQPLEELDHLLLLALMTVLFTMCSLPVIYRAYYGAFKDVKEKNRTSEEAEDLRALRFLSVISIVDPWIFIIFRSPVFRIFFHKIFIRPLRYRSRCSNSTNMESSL

[25] = target: T4, Prostaglandin E2 receptor EP1 subtype; assay: Agonist activity at human EP1 receptor expressed in CHO cells incubated for 30 mins; type: functional, cell-based

Sequence of Prostacyclin receptor (P43119 whole entry): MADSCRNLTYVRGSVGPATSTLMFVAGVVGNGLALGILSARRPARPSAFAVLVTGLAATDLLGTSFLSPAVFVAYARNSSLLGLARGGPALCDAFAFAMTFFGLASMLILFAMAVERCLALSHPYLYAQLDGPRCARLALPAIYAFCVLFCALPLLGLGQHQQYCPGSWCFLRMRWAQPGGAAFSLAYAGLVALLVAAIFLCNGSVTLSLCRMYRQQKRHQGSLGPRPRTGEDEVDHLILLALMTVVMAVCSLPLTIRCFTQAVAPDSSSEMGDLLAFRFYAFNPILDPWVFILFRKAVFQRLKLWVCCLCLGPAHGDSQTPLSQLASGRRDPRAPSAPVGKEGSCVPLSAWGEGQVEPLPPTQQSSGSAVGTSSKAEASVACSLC

pKi (Prostacyclin receptor): < 5.00
Cp(f) [2]: 170 nM
pEC50 [3]: < 4.48
pIC50 [4]: < 5.00
Cp(f) [5]: 94 nM
pKi [6]: < 5.00
pIC50 [7]: 7.27
pIC50 [8]: 4.49
bioavailability [9]: 78%
pKi (Thromboxane A2 receptor): < 5.00
pIC50 [10]: 8.57
Kb [11]: 0.0013 µM
pIC50 [12]: 6.45
CL/F [15]: 0.3 mL/min/kg
Vd [16]: 0.1 L/kg
half-life [19]: 8.8 h
Kb [20]: 0.0025 µM
pEC50 [21]: < 5.00
pKi [22]: 5.32
pIC50 [23]: < 5.00
pIC50 [24]: < 4.48
pEC50 [25]: < 5.00
Structure (SMILES): COc1ccc2cc(OCC3(C(=O)O)CN(C(=O)c4ccc(F)cc4)C3)ccc2c1 [PF-04418948]
Activity (Rattus norvegicus [1]): 41%
Activity (Mus musculus): Active
Activity [13]: 106.8%
Activity [14]: 73.5%
Activity (Canis lupus familiaris): Active
Activity (Rattus norvegicus [17]): Dose-Dependent Effect
Activity (Rattus norvegicus [18]): 61%
